# Tests used:
# Assay type in all cases: functional
# SF-268 = test: Cytotoxicity against human SF268 cells assessed as cell growth at 0.01 uM after 48 hrs by sulforhodamine B assay; conditions: SF-268, 48 h, read-out: Activity
# HCT-116 [1] = test: Cytotoxicity against human HCT116 cells assessed as cell growth at 10 uM after 48 hrs by sulforhodamine B assay; conditions: HCT-116, 48 h, read-out: Activity
# LOX IMVI = test: Growth inhibition of human LOXIMVI cells after 48 hrs by sulforhodamine B assay; conditions: for CC50: read-out: LC50 (the source's name)
# How it was run: (§1)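 NCI 60-cell screen, five-dose mode. Cells grown in RPMI 1640 with 5% FBS and 2 mM L-glutamine and plated at 5000-40,000 cells/well according to doubling time. After 24 h preincubation, a Tz plate was TCA-fixed. Five concentrations (10-fold or 1/2 log dilutions) were applied for 48 h at 37 °C. SRB staining read at 515 nm. IC50 taken from [(Ti-Tz)/(C-Tz)]×100 = 50.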
# NCI-H460 = test: Cytotoxicity against human NCI-H460 cells assessed as cell growth at 0.001 uM after 48 hrs by sulforhodamine B assay; conditions: NCI-H460, 48 h, read-out: Activity
# BT-549 [2] = test: Cytotoxicity against human BT549 cells assessed as cell growth at 0.01 uM after 48 hrs by sulforhodamine B assay; conditions: BT-549, 48 h, read-out: Activity
# How it was run: (§2)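 NCI-60 five-dose screen. Cells were grown in RPMI 1640 with 5% FBS and 2 mM L-glutamine, plated at 5000–40,000 cells/well and preincubated for 24 h. Time-zero plates were TCA-fixed. DMSO-solubilized drug was added at five concentrations (10-fold or ½-log serial dilutions) for 48 h at 37 °C, 5% CO2. Cells were TCA-fixed, stained with 0.4% SRB and read at 515 nm. Percent growth used time-zero, control and test absorbances.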
# DU-145 = test: Cytotoxicity against human DU145 cells assessed as cell growth at 100 nM after 48 hrs by sulforhodamine B assay; conditions: DU-145, 48 h, read-out: Activity
# BT-549 [3] = test: Cytotoxicity against human BT549 cells assessed as cell growth at 1 uM after 48 hrs by sulforhodamine B assay; conditions: BT-549, 48 h, read-out: Activity; how it was run: as §2
# SN12C = test: Cytotoxicity against human SN12C cells assessed as cell growth at 10 uM after 48 hrs by sulforhodamine B assay; conditions: read-out: Activity
# OVCAR-8 = test: Growth inhibition of human OVCAR8 cells after 48 hrs by sulforhodamine B assay; conditions: OVCAR-8, 48 h; for CC50: read-out: LC50 (the source's name); how it was run: as §1
# ACHN = test: Cytotoxicity against human ACHN cells assessed as cell growth at 100 nM after 48 hrs by sulforhodamine B assay; conditions: read-out: Activity; how it was run: as §2
# [4] = Cytotoxicity against human Hs 578T cells assessed as cell growth at 100 nM after 48 hrs by sulforhodamine B assay; conditions: read-out: Activity
# CCRF-CEM = test: Cytotoxicity against human CCRF-CEM cells assessed as cell growth at 100 nM after 48 hrs by sulforhodamine B assay; conditions: read-out: Activity; how it was run: as §2
# HCT-116 [5] = test: Cytotoxicity against human HCT116 cells assessed as cell growth at 1 uM after 48 hrs by sulforhodamine B assay; conditions: HCT-116, 48 h, read-out: Activity
# NCI-H522 [6] = test: Growth inhibition of human NCI-H522 cells after 48 hrs by sulforhodamine B assay; conditions: NCI-H522, 48 h; for CC50: read-out: LC50 (the source's name); how it was run: as §1
# HCC 2998 = test: Cytotoxicity against human HCC2998 cells assessed as cell growth at 0.001 uM after 48 hrs by sulforhodamine B assay; conditions: HCC 2998, 48 h, read-out: Activity
# MCF7 = test: Cytotoxicity against human MCF7 cells assessed as cell growth at 0.01 uM after 48 hrs by sulforhodamine B assay; conditions: MCF7, 48 h, read-out: Activity
# MDA-MB-468 [7] = test: Cytotoxicity against human MDA-MB-468 cells assessed as cell growth at 100 nM after 48 hrs by sulforhodamine B assay; conditions: MDA-MB-468, 48 h, read-out: Activity
# MDA-MB-231 = test: Cytotoxicity against human MDA-MB-231 cells assessed as cell growth at 10 uM after 48 hrs by sulforhodamine B assay; conditions: MDA-MB-231, 48 h, read-out: Activity
# IGROV-1 = test: Cytotoxicity against human IGROV1 cells assessed as cell growth at 10 uM; conditions: read-out: Activity
# How it was run: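 Single-dose NCI-60 screen at 10 µM. Cells were grown in RPMI 1640 with 5% FBS and 2 mM L-glutamine, then treated for 48 h at 37 °C. Protein was measured by SRB staining with absorbance at 515 nm. Percentage growth was recorded, and inhibition percentage was calculated as 100 minus growth percentage.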
# NCI-H522 [8] = test: Cytotoxicity against human NCI-H522 cells assessed as cell growth at 0.001 uM after 48 hrs by sulforhodamine B assay; conditions: NCI-H522, 48 h, read-out: Activity
# Malme-3M = test: Cytotoxicity against human MALME-3M cells assessed as cell growth at 10 uM after 48 hrs by sulforhodamine B assay; conditions: read-out: Activity
# NCI-H322M = test: Growth inhibition of human NCI-H322M cells after 48 hrs by sulforhodamine B assay; conditions: for CC50: read-out: LC50 (the source's name); how it was run: as §1
# PC-3 = test: Cytotoxicity against human PC3 cells assessed as cell growth at 0.01 uM after 48 hrs by sulforhodamine B assay; conditions: PC-3, 48 h, read-out: Activity
# A549 = test: Cytotoxicity against human A549 cells assessed as cell growth at 10 uM after 48 hrs by sulforhodamine B assay; conditions: A549, 48 h, read-out: Activity; how it was run: as §2
# 786-0 [9] = test: Cytotoxicity against human 786-0 cells assessed as cell growth at 0.001 uM after 48 hrs by sulforhodamine B assay; conditions: 786-0, 48 h, read-out: Activity; how it was run: as §2
# MDA-MB-468 [10] = test: Cytotoxicity against human MDA-MB-468 cells assessed as cell growth at 0.01 uM after 48 hrs by sulforhodamine B assay; conditions: MDA-MB-468, 48 h, read-out: Activity
# SNB-75 = test: Cytotoxicity against human SNB75 cells assessed as cell growth at 10 uM after 48 hrs by sulforhodamine B assay; conditions: SNB-75, 48 h, read-out: Activity
# 786-0 [11] = test: Cytotoxicity against human 786-0 cells assessed as cell growth at 1 uM after 48 hrs by sulforhodamine B assay; conditions: 786-0, 48 h, read-out: Activity; how it was run: as §2
# TK-10 = test: Cytotoxicity against human TK10 cells assessed as cell growth at 0.01 uM after 48 hrs by sulforhodamine B assay; conditions: TK-10, 48 h, read-out: Activity
# SF-539 = test: Cytotoxicity against human SF539 cells assessed as cell growth at 0.01 uM after 48 hrs by sulforhodamine B assay; conditions: SF-539, 48 h, read-out: Activity
# HOP-62 = test: Cytotoxicity against human HOP62 cells assessed as cell growth at 100 nM after 48 hrs by sulforhodamine B assay; conditions: HOP-62, 48 h, read-out: Activity
# HOP-92 = test: Cytotoxicity against human HOP92 cells assessed as cell growth at 0.001 uM after 48 hrs by sulforhodamine B assay; conditions: HOP-92, 48 h, read-out: Activity
Compound,growth at 0.01 µM (SF-268) [%],growth at 10 µM (HCT-116 [1]) [%],GI50 (LOX IMVI) [nM],TGI (LOX IMVI) [µM],CC50 (LOX IMVI) [µM],growth at 0.001 µM (NCI-H460) [%],growth at 0.01 µM (BT-549 [2]) [%],growth at 0.1 µM (DU-145) [%],growth at 1 µM (BT-549 [3]) [%],growth at 10 µM (SN12C) [%],GI50 (OVCAR-8) [nM],TGI (OVCAR-8) [µM],CC50 (OVCAR-8) [µM],growth at 0.1 µM (ACHN) [%],growth at 0.1 µM [4] [%],growth at 0.1 µM (CCRF-CEM) [%],growth at 1 µM (HCT-116 [5]) [%],GI50 (NCI-H522 [6]) [nM],TGI (NCI-H522 [6]) [µM],CC50 (NCI-H522 [6]) [µM],other results
Cc1cc(O)cc(-c2nn(CC#N)cc2-c2ccnc(-c3ccc(N(C)C)cc3)c2)c1,90,-81,5130,17.8,47.7,109,91,94,4,-29,4200,69.4,> 100,93,82,96,2,1930,7.14,68.1,growth at 0.001 µM (HCC 2998): 91%; growth at 0.01 µM (MCF7): 89%; growth at 0.1 µM (MDA-MB-468 [7]): 77%; growth at 10 µM (MDA-MB-231): -21%; growth at 10 µM (IGROV-1): 44%; growth at 0.001 µM (NCI-H522 [8]): 87%; growth at 10 µM (Malme-3M): -19%; GI50 (NCI-H322M): 6.08 µM; TGI (NCI-H322M): 59.8 µM; CC50 (NCI-H322M): > 100 µM; growth at 0.01 µM (PC-3): 92%; growth at 10 µM (A549): -8%; growth at 0.001 µM (786-0 [9]): 102%; growth at 0.01 µM (MDA-MB-468 [10]): 91%; growth at 10 µM (SNB-75): -26%; growth at 1 µM (786-0 [11]): 14%; growth at 0.01 µM (TK-10): 107%; growth at 0.01 µM (SF-539): 92%; growth at 0.1 µM (HOP-62): 80%; growth at 0.001 µM (HOP-92): 80%
Cc1cc(O)cc(-c2nn(CC#N)cc2-c2ccnc(-c3ccc(Oc4ccccc4)cc3)c2)c1,91,-97,1870,3.39,6.13,100,91,86,4,-87,2080,5.54,21.9,95,82,86,-100,2720,10.4,35.1,growth at 0.001 µM (HCC 2998): 96%; growth at 0.01 µM (MCF7): 92%; growth at 0.1 µM (MDA-MB-468 [7]): 88%; growth at 10 µM (MDA-MB-231): -62%; growth at 10 µM (IGROV-1): 72.2%; growth at 0.001 µM (NCI-H522 [8]): 83%; growth at 10 µM (Malme-3M): -72%; GI50 (NCI-H322M): 5.68 µM; TGI (NCI-H322M): 19.2 µM; CC50 (NCI-H322M): 48.6 µM; growth at 0.01 µM (PC-3): 86%; growth at 10 µM (A549): -71%; growth at 0.001 µM (786-0 [9]): 98%; growth at 0.01 µM (MDA-MB-468 [10]): 85%; growth at 10 µM (SNB-75): -98%; growth at 1 µM (786-0 [11]): -34%; growth at 0.01 µM (TK-10): 99%; growth at 0.01 µM (SF-539): 88%; growth at 0.1 µM (HOP-62): 101%; growth at 0.001 µM (HOP-92): 74%
COc1cc(C)cc(-c2nn(CC#N)cc2-c2ccnc(-c3ccc(N(C)C)cc3)c2)c1,90,-44,681,14.8,> 100,103,100,2,-10,-8,522,41.6,> 100,29,-19,24,-41,196,0.492,3.24,growth at 0.001 µM (HCC 2998): 106%; growth at 0.01 µM (MCF7): 38%; growth at 0.1 µM (MDA-MB-468 [7]): -18%; growth at 10 µM (MDA-MB-231): 4%; growth at 10 µM (IGROV-1): 13.1%; growth at 0.001 µM (NCI-H522 [8]): 77%; growth at 10 µM (Malme-3M): 5%; TGI (NCI-H322M): > 1 µM; CC50 (NCI-H322M): > 100 µM; growth at 0.01 µM (PC-3): 96%; growth at 10 µM (A549): -6%; growth at 0.001 µM (786-0 [9]): 101%; growth at 0.01 µM (MDA-MB-468 [10]): 74%; growth at 10 µM (SNB-75): -8%; growth at 1 µM (786-0 [11]): -8%; growth at 0.01 µM (TK-10): 119%; growth at 0.01 µM (SF-539): 107%; growth at 0.1 µM (HOP-62): 16%; growth at 0.001 µM (HOP-92): 102%
